Source: ChEMBL document CHEMBL2086325, “Suppression of autoimmune arthritis by Celastrus-derived Celastrol through modulation of pro-inflammatory chemokines” (Bioorg Med Chem, 2012)
Activity calls are given as the source filed them. The rule behind the calls is not given here.

Columns and labels:
[1] = test system: Rattus norvegicus; experiment: Antiarthritic effect in Lewis rat adjuvant-induced arthritis model serum assessed as reduction in RANTES production at 200 ug, ip starting from arthritis onset and continued uninterrupted until study end by cytokine multiplex assay; assay type: functional, organism-based
Outline: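 Arthritic Lewis rats (Mtb 1.5 mg s.c. in mineral oil) were given 200 μg/rat i.p. daily from onset until the day before harvest; controls received DMSO/PBS vehicle. On d 18, blood was taken by cardiac puncture after euthanasia and serum stored at −80 °C. Serum pooled from 4 rats was assayed in triplicate by multiplex.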

[2] = test system: Rattus norvegicus; experiment: Antiarthritic effect in Lewis rat adjuvant-induced arthritis model lymph node cells restimulated with sonicated Mtb post isolation assessed as reduction in MCP1 production at 200 ug, ip starting from arthritis onset and continued uninterrupted until study end by cytokine multiplex assay; assay type: functional, organism-based
Outline: (§1)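 Male Lewis rats were immunized s.c. with heat-killed Mtb H37Ra (1.5 mg/rat) in mineral oil. From arthritis onset they received 200 μg/rat i.p. daily (DMSO stock diluted in PBS); controls got 1.2% DMSO in PBS. On d 18, draining lymph node or synovial-infiltrating cells were cultured at 1.5 × 10^6/well in 2% FBS medium ± sonicated Mtb (10 μg/ml) for 24 h. Supernatants were analysed by multiplex.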

[3] = test system: Rattus norvegicus; experiment: Antiarthritic effect in Lewis rat adjuvant-induced arthritis model lymph node cells restimulated with sonicated Mtb post isolation assessed as reduction in TNFalpha production at 200 ug, ip starting from arthritis onset and continued uninterrupted until study end by cytokine multiplex assay; assay type: functional, organism-based; outline: as §1
[4] = organism: Rattus norvegicus; experiment: Antiarthritic effect in sonicated Mtb-stimulated spleen adherent cells isolated from Lewis rat adjuvant-induced arthritis model assessed as reduction in MCP1 production pre-incubated with compound for 30 mins before stimulation with sonicated-Mtb for 48 hrs by multiplex assay; assay type: functional, tissue-based
[5] = test system: Rattus norvegicus; experiment: Antiarthritic effect in Lewis rat adjuvant-induced arthritis model spleen adherent cells restimulated with sonicated Mtb post isolation assessed as reduction in CCR3 expression at 200 ug, ip starting from arthritis onset and continued uninterrupted until study end by qPCR; assay type: functional, organism-based
Outline: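 From onset of Mtb-induced arthritis, rats received 200 μg/rat i.p. daily or vehicle. Spleen adherent cells harvested on d 18 (1.5–2.0 × 10^6 cells/well) were cultured in medium or with sonicated Mtb (10 μg/ml) for 24 h. Receptor mRNA was quantified by qPCR after TRIzol RNA isolation and cDNA synthesis, normalized to HGPRT and reported as relative message.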

[6] = test system: Rattus norvegicus; experiment: Antiarthritic effect in Lewis rat adjuvant-induced arthritis model spleen adherent cells restimulated with sonicated Mtb post isolation assessed as reduction in RANTES production at 200 ug, ip starting from arthritis onset and continued uninterrupted until study end by cytokine multiplex assay; assay type: functional, organism-based
Outline: (§2)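 Mtb-immunized male Lewis rats were dosed 200 μg/rat i.p. daily from arthritis onset (vehicle: 1.2% DMSO/PBS). Spleen adherent cells were prepared on d 18, plated at 1.5 × 10^6/well in 2% FBS medium and restimulated with sonicated Mtb (10 μg/ml) for 24 h. Supernatant chemokines and cytokines were measured by Luminex multiplex. Mean ± SD of triplicates from 4–5 rats.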

[7] = test system: Rattus norvegicus; experiment: Antiarthritic effect in Lewis rat adjuvant-induced arthritis model spleen adherent cells restimulated with sonicated Mtb post isolation assessed as reduction in IL6 production at 200 ug, ip starting from arthritis onset and continued uninterrupted until study end by cytokine multiplex assay; assay type: functional, organism-based; outline: as §2

Q: `CC1=C(O)C(=O)C=C2C1=CC=C1[C@@]2(C)CC[C@@]2(C)[C@@H]3C[C@](C)(C(=O)O)CC[C@]3(C)CC[C@]12C` [CELASTROL] was tested. Which Activity [1] did it give?
A: The Activity was “Active”.

Q: And the Activity [2]?
A: Its Activity is “inactive”.

Q: What about the Activity [3] of the same compound?
A: Its Activity is “inactive”.

Q: What about the Activity [4] of the same compound?
A: Its Activity is “Dose-dependent effect”.

Q: And the Activity [5]?
A: The Activity was “Active”.

Q: What about the Activity [6] of the same compound?
A: Its Activity is “Active”.

Q: What about the Activity [7] of the same compound?
A: Its Activity is “inactive”.
